Our source for the inhibition values is ChEMBL document CHEMBL1811853, “Design and evaluation of 3-aminopyrazolopyridinone kinase inhibitors inspired by the natural product indirubin” (Bioorg Med Chem, 2011).

In experiment [1] the target is RAC-beta serine/threonine-protein kinase (Homo sapiens) (UniProt P31751). The experiment in a line: Inhibition of AKT2 at 30 uM by microfluidic mobility shift assay. A digest of the protocol:
(§1)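 Single-concentration screen, singlicate, 30 uM final (diluted from 1 mM DMSO solutions), fluorescently tagged peptide substrate appropriate to each kinase, ATP at apparent Km for each protein. Phosphorylated and unphosphorylated peptides separated electrophoretically; conversion is the phosphorylated peak area over the sum of both peaks. No-inhibitor and no-ATP controls; H89 reference on each plate.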

For experiment [2], the target named is Proto-oncogene tyrosine-protein kinase Src (Homo sapiens, UniProt P12931). The experiment in a line: Inhibition of SRC at 30 uM by microfluidic mobility shift assay. The gist of the method:
as §1

The target in experiment [3] is Ribosomal protein S6 kinase alpha-1 (Homo sapiens) (UniProt Q15418). The experiment in a line: Inhibition of RSK1 at 30 uM by microfluidic mobility shift assay. The gist of the method:
as §1

In experiment [4] the target is Mitogen-activated protein kinase 14 (Homo sapiens, UniProt Q16539). Description: Inhibition of p38alpha at 30 uM by microfluidic mobility shift assay. The gist of the method:
as §1

Experiment [5] addresses MAP kinase-activated protein kinase 2 (Homo sapiens, UniProt P49137). The experiment in a line: Inhibition of MAPKAPK2 at 30 uM by microfluidic mobility shift assay. A digest of the protocol:
as §1

Experiment [6] addresses Glycogen synthase kinase-3 beta (Homo sapiens) (UniProt P49841). Description: Inhibition of GSK3B at 30 uM by microfluidic mobility shift assay. The gist of the method:
as §1

For experiment [7], the target named is Tyrosine-protein kinase Fyn (Homo sapiens, UniProt P06241). The experiment in a line: Inhibition of FYN at 30 uM by microfluidic mobility shift assay. A digest of the protocol: as §1
Chain of Tyrosine-protein kinase Fyn (P06241 2-537 limits assumed): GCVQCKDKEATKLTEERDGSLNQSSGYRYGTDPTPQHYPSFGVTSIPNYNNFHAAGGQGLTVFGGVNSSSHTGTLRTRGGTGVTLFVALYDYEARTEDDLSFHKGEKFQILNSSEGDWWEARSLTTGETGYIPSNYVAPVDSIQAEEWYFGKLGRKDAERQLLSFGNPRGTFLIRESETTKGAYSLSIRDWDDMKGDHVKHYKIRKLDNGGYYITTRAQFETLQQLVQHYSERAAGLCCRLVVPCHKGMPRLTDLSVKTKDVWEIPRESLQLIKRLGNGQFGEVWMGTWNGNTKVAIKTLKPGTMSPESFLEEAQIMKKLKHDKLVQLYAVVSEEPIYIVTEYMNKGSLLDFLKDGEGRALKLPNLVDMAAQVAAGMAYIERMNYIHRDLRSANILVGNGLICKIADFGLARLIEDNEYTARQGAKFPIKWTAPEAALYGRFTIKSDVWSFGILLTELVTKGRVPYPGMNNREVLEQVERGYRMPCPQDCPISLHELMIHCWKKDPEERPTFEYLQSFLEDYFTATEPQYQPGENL
Experiment [8] has as its target Insulin receptor (Homo sapiens) (UniProt P06213). Description: Inhibition of INSR at 30 uM by microfluidic mobility shift assay. A digest of the protocol:
as §1

Experiment [9] has as its target T1, Aurora kinase A (Homo sapiens) (UniProt O14965).
T1 sequence (whole entry): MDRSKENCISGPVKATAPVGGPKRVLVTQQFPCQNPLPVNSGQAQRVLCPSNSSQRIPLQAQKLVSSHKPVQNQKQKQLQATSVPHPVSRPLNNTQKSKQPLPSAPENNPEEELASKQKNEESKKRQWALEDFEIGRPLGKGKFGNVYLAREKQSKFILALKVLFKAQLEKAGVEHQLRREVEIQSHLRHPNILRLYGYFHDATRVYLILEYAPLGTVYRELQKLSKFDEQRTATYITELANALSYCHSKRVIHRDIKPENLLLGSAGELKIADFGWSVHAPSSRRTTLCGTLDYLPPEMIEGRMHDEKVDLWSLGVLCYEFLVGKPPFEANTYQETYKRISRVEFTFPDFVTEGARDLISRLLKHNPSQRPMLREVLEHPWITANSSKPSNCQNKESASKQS
The experiment in a line: Inhibition of AurA at 30 uM by microfluidic mobility shift assay. The gist of the method:
as §1

For experiment [10], the target named is RAC-alpha serine/threonine-protein kinase (Homo sapiens) (UniProt P31749). Description: Inhibition of AKT1 at 30 uM by microfluidic mobility shift assay. A digest of the protocol: as §1
Chain of RAC-alpha serine/threonine-protein kinase (Homo sapiens) (P31749 whole entry): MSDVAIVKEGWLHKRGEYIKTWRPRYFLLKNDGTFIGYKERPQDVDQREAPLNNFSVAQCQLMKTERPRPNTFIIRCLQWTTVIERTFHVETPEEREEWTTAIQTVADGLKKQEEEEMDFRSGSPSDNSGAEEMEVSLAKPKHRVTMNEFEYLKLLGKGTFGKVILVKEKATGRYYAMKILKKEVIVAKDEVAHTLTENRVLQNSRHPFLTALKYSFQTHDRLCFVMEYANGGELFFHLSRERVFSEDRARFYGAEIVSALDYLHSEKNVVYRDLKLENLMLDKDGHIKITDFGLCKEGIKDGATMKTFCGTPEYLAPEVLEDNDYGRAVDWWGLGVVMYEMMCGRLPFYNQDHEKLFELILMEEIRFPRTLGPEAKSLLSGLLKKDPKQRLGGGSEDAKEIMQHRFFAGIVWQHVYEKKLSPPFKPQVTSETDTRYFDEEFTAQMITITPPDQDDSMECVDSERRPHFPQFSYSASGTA
Experiment [11] concerns the target Mitogen-activated protein kinase 1 (Homo sapiens) (UniProt P28482). The experiment in a line: Inhibition of ERK2 at 30 uM by microfluidic mobility shift assay. A digest of the protocol: as §1
In experiment [12] the target is Mitogen-activated protein kinase 3 (Homo sapiens) (UniProt P27361). Description: Inhibition of ERK1 at 30 uM by microfluidic mobility shift assay. A digest of the protocol: as §1
Chain of Mitogen-activated protein kinase 3 (Homo sapiens) (P27361 whole entry): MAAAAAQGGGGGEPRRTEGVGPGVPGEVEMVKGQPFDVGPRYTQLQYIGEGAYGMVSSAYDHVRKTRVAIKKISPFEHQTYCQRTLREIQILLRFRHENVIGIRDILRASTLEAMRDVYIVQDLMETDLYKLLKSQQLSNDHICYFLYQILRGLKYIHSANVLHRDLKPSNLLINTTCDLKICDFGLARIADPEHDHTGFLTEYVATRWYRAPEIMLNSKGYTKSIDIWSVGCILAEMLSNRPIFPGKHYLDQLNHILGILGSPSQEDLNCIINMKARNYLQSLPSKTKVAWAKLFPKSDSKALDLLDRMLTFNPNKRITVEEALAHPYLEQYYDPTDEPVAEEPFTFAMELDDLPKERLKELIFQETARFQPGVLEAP
The target in experiment [13] is Tyrosine-protein kinase Lyn (Homo sapiens, UniProt P07948). The experiment in a line: Inhibition of LYN at 30 uM by microfluidic mobility shift assay. The gist of the method: as §1
Experiment [14] concerns the target Tyrosine-protein kinase Lck (Homo sapiens, UniProt P06239). Description: Inhibition of LCK at 30 uM by microfluidic mobility shift assay. A digest of the protocol:
as §1

The target of experiment [15] is T2, Serine/threonine-protein kinase D2 (Homo sapiens) (UniProt Q9BZL6).
T2 sequence (whole entry): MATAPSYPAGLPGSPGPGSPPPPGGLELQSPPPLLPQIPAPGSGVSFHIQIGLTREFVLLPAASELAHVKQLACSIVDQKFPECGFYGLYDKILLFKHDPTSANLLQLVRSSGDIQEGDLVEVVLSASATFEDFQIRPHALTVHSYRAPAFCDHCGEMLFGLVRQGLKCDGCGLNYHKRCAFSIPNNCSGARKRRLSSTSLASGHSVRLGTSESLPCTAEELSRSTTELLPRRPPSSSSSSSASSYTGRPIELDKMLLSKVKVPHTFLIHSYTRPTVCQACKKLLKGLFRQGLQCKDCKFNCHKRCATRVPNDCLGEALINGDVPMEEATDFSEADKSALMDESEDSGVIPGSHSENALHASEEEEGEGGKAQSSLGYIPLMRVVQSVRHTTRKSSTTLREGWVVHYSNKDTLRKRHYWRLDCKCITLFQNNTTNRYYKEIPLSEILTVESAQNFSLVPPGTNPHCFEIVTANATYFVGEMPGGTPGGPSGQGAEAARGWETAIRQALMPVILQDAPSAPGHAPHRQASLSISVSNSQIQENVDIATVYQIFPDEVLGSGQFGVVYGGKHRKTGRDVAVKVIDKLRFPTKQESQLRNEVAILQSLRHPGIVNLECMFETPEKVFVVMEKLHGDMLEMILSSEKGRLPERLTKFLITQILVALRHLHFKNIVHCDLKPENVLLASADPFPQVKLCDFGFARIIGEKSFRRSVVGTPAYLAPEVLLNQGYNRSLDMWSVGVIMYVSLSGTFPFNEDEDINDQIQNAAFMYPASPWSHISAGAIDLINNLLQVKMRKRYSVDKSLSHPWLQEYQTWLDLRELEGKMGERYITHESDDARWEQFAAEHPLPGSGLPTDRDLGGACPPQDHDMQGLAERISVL
The experiment in a line: Inhibition of PKD2 at 30 uM by microfluidic mobility shift assay. A digest of the protocol: as §1

A short description of experiment [16]: Inhibition of PKA at 30 uM by microfluidic mobility shift assay. The gist of the method:
as §1

Experiment [17] concerns the target T3, Serine/threonine-protein kinase Chk1 (Homo sapiens) (UniProt O14757).
T3 sequence (whole entry): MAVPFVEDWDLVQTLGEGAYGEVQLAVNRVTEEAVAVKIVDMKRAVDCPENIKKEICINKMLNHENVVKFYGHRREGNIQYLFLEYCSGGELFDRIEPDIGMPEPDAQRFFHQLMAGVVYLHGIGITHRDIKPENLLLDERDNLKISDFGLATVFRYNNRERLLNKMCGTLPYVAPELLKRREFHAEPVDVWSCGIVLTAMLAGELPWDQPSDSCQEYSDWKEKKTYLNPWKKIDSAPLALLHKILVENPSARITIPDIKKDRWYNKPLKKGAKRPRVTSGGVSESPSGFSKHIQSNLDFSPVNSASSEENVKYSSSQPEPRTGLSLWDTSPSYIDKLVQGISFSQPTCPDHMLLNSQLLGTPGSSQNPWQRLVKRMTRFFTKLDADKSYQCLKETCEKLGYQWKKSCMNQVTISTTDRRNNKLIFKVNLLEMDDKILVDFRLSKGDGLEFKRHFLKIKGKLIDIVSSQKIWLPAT
The experiment in a line: Inhibition of CHK1 at 30 uM by microfluidic mobility shift assay. The gist of the method: as §1

Experiment [18] concerns the target Tyrosine-protein kinase ABL1 (Homo sapiens, UniProt P00519). Description: Inhibition of ABL at 30 uM by microfluidic mobility shift assay. A digest of the protocol:
as §1

Chain of Insulin receptor (Homo sapiens) (P06213 28-758 limits assumed): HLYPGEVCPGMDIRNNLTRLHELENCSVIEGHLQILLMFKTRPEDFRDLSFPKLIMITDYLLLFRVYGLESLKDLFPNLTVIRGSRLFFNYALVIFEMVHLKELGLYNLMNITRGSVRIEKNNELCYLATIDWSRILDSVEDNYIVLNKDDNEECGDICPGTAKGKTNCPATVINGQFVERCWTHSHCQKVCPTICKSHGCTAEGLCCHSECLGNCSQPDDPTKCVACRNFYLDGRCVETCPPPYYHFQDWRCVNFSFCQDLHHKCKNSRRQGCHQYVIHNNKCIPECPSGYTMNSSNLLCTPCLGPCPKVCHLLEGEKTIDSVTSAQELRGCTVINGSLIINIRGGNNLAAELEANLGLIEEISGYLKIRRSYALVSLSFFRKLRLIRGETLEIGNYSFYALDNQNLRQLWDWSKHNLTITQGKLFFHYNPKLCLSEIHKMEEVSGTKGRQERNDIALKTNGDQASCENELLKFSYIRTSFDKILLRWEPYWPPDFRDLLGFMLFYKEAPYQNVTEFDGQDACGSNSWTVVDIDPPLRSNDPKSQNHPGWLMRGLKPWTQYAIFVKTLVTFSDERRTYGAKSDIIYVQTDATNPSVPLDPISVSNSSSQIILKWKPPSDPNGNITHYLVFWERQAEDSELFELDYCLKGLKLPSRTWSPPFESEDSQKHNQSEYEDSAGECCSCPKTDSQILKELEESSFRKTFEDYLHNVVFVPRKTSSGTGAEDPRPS
Chain of Insulin receptor (Homo sapiens) (P06213 763-1382 limits assumed): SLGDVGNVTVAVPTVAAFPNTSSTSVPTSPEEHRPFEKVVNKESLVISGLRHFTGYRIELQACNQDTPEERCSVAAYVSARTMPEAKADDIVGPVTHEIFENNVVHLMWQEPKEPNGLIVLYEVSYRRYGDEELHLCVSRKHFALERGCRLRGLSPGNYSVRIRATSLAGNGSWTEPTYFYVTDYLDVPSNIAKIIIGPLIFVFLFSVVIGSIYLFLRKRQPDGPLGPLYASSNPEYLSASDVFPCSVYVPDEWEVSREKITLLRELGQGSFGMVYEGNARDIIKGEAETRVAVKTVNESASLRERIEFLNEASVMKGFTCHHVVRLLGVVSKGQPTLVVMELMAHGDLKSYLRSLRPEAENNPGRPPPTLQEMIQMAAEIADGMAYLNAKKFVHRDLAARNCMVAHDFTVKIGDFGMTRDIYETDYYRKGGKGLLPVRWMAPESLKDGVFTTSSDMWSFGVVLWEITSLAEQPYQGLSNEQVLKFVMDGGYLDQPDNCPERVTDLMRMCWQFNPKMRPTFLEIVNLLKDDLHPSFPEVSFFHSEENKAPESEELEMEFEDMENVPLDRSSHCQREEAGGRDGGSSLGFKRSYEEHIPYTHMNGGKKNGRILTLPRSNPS
Chain of RAC-beta serine/threonine-protein kinase (Homo sapiens) (P31751 whole entry): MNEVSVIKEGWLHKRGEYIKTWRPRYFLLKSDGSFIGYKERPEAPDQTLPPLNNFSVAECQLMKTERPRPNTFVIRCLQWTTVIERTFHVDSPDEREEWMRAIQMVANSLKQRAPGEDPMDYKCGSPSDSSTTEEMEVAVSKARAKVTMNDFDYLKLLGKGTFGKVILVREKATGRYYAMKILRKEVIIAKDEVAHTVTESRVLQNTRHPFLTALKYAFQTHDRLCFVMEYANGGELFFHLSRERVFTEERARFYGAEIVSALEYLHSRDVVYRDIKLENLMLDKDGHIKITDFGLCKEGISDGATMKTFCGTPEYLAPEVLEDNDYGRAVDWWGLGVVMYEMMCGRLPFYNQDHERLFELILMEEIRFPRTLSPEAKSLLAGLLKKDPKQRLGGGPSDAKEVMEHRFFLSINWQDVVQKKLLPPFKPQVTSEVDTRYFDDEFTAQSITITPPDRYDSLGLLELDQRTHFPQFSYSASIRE
Chain of Tyrosine-protein kinase Lck (P06239 2-509 limits assumed): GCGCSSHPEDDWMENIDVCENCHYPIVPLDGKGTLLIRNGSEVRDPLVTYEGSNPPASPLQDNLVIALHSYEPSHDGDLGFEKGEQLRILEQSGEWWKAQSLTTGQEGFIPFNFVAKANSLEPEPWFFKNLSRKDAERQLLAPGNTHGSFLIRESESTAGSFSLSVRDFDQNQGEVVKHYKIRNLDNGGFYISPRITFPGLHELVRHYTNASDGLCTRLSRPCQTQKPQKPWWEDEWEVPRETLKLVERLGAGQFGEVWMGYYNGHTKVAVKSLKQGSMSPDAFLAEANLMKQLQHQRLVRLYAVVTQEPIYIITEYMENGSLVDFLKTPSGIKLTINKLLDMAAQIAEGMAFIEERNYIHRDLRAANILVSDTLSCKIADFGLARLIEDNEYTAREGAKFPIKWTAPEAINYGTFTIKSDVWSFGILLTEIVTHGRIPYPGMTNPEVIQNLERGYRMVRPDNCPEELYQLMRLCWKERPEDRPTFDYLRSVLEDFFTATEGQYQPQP
Chain of Mitogen-activated protein kinase 14 (Q16539 whole entry): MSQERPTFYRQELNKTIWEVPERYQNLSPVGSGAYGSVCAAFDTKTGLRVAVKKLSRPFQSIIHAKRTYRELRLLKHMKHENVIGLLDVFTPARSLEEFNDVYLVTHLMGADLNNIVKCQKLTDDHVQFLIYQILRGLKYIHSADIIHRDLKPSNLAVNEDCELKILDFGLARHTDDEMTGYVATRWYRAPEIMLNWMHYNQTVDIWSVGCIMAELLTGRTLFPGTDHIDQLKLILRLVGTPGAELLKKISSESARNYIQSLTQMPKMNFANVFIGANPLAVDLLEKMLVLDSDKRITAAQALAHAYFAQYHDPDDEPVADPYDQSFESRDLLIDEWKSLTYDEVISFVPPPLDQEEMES
Chain of Ribosomal protein S6 kinase alpha-1 (Homo sapiens) (Q15418 whole entry): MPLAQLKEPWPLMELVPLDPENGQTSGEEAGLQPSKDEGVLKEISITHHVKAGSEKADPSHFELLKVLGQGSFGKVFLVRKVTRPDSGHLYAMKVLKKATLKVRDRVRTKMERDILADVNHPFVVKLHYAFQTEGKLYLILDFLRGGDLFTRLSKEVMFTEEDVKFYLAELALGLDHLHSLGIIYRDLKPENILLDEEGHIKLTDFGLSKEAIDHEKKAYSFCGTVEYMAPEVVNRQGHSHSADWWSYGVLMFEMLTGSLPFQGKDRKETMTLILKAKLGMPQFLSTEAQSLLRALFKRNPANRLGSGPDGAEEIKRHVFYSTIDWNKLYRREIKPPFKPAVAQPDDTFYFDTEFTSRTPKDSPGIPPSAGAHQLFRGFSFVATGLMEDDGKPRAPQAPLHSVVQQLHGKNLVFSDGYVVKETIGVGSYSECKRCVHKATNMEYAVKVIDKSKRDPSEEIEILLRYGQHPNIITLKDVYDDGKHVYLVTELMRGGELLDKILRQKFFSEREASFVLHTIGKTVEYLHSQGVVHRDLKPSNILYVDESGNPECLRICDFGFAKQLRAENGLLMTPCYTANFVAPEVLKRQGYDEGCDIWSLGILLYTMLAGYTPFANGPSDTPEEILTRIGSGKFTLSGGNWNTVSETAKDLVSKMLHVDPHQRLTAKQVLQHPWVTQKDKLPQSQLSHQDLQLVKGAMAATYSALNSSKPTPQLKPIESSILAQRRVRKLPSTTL

One may read the inhibition as the relative decrease from the control value, in per cent. As for `COc1ccc(-c2cc3c(c(N)nn3C)c(=O)[nH]2)cc1`, the inhibition in experiment [1] was -8%; in [2] it was 62%; in [3] it was 18%; in experiment [4] it was 5%; in [5], 51%; in experiment [6] it was 81%. Also, the inhibition in experiment [7] is 56%; in [8], 5%; in experiment [9] it was 33%; in experiment [10], 9%; in experiment [11], 16%; in experiment [12] it was 28%. The inhibition in experiment [13] came out at 49%; in experiment [14], 46%; in [15], 36%; in experiment [16], 8%; in [17], 36%; in [18], 53%.

In the case of `COC(=O)CCc1c(C)[nH]c(=O)c2c(N)nn(C)c12`, the inhibition in experiment [1] was 3%; in experiment [2], 13%; in experiment [3] it was -5%; in experiment [4] it was -1%; in experiment [5], 11%; in [6] it was 17%. Further, the inhibition in [7] was determined as 7%; in experiment [8], 3%; in experiment [9] it was 9%; in experiment [10] it was 5%; in experiment [11], 5%; in experiment [12], 10%. Moreover, the inhibition in experiment [13] worked out at 6%; in experiment [14], 9%; in experiment [15], 5%; in experiment [16], 3%; in experiment [17], 2%; in experiment [18], 11%.

Consider `COc1ccc(-c2c(C)[nH]c(=O)c3c(N)nn(C)c23)cc1`, for which the inhibition in experiment [1] was 25%; in [2], 15%; in experiment [3], 18%; in [4], -1%; in experiment [5], 24%; in experiment [6], 58%. Moreover, the inhibition was found to be 20% in experiment [7]; 2% in experiment [8]; 31% in [9]; 13% in [10]; 7% in [11]; 13% in experiment [12]. Also, the inhibition in experiment [13] was 19%; in experiment [14], 11%; in experiment [15], 21%; in experiment [16], 10%; in experiment [17] it was 11%; in [18], 23%.

For the compound `Cn1nc(N)c2c(=O)[nH]c(-c3ccccn3)cc21`, the inhibition in experiment [1] turned out to be 10%; in experiment [2], 18%; in experiment [3], 9%; in experiment [4] it was 1%; in [5], 36%; in experiment [6] it was 46%. For the same compound, the inhibition in [7] came to 24%; in experiment [8] it was 16%; in [9], 7%; in [10], 7%; in experiment [11], 9%; in [12], 10%. For the same compound, the inhibition in experiment [13] came out at 10%; in experiment [14], 21%; in [15] it was 17%; in experiment [16], 5%; in [17], 34%; in experiment [18], 27%.

Regarding `Nc1c2c(=O)[nH]c(-c3ccccn3)cc2nn1-c1ccccc1`, the inhibition in experiment [1] is 8%; in [2], 98%; in experiment [3] it was 6%; in experiment [4], 32%; in [5] it was 4%; in experiment [6], 11%. The inhibition was 96% in experiment [7]; 4% in [8]; 30% in experiment [9]; 4% in experiment [10]; 6% in [11]; 4% in experiment [12]. Besides, the inhibition stood at 97% in experiment [13]; 91% in experiment [14]; 15% in experiment [15]; 0% in [16]; 7% in experiment [17]; 95% in experiment [18].

`CC(=O)Nc1nn(C)c2cc(-c3ccc(N4CCN(C)CC4)cc3)[nH]c(=O)c12`: the inhibition was -1% in experiment [1]; 20% in experiment [2]; 16% in experiment [3]; 3% in experiment [4]; 5% in experiment [5]; -3% in experiment [6]. Further, the inhibition in experiment [7] amounted to 15%; in experiment [8] it was 2%; in experiment [9], 15%; in [10], 4%; in experiment [11] it was 4%; in experiment [12], 3%. For the same compound, the inhibition in [13] was 8%; in experiment [14], 10%; in experiment [15] it was 13%; in experiment [16], 3%; in experiment [17], 16%; in experiment [18] it was 20%.

Turning to `Cn1nc(N)c2c(=O)[nH]c(-c3ccccc3)cc21`, the inhibition is 4% in experiment [1]; 32% in experiment [2]; 8% in experiment [3]; 7% in experiment [4]; 37% in experiment [5]; 66% in experiment [6]. For the same compound, the inhibition in experiment [7] worked out at 26%; in [8], 2%; in [9] it was 14%; in experiment [10] it was 8%; in experiment [11] it was 13%; in experiment [12], 19%. Further, the inhibition in [13] stood at 22%; in [14], 22%; in experiment [15], 14%; in experiment [16], 7%; in experiment [17] it was 25%; in [18], 26%.
